In ChEMBL document CHEMBL2331156, “Growth inhibition of human colon carcinoma cells by sesquiterpenoids and tetralones of Zygogynum calothyrsum” (2013):

How the values were obtained:
KM12 = assay: Cytotoxicity against human KM12 cells after 48 hrs by XTT assay; type: functional; conditions: KM12, 48 h
Outline: (§1)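 Two-day XTT colorimetric assay run on COLO205 and KM12 in parallel. Cells kept in RPMI-1640 with phenol red, 2mM L-glutamine and 10% FBS at 37 °C, 5% CO₂, and discarded after 25 passages. For the assay, cells were harvested into phenol-red-free medium without antibiotics and plated at 5,000 cells/well. After 24 hrs of incubation, samples were added as eight 2-fold serial dilutions. Values are the average of at least two tests.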

COLO 205 = assay: Cytotoxicity against human COLO205 cells after 48 hrs by XTT assay; type: functional; conditions: COLO 205, 48 h; outline: as §1

Compound	GI50 (KM12)	GI50 (COLO 205)
C=C(C)C1Cc2c(cc3c(c2O)C(=O)C[C@H](c2ccc(O)cc2)C3)O1 (stereo not given in full)	29 µM	35 µM
COc1cc(O)c2c(c1)C[C@@H](c1ccc(O)c(O)c1)CC2=O [CALOTHYRLONE A]	> 67 µM	> 67 µM
CO[C@H]1O[C@H](OC)[C@H]2C1=CC[C@H]1C(C)(C)CC[C@@H](OC(=O)/C=C/c3ccc(O)cc3)[C@]21C	> 45 µM	> 45 µM
CC1(C)CC[C@@H](OC(=O)/C=C/c2ccc(O)cc2)[C@]2(C)[C@@H]3C(=CC[C@@]12O)CO[C@@H]3O	25 µM	29 µM
CC1(C)CC[C@@H](OC(=O)/C=C/c2ccc(O)cc2)[C@]2(C)[C@@H]3C(=CC[C@@H]12)CO[C@@H]3O	14 µM	18 µM
COc1ccc([C@H]2CC(=O)c3c(cc4c(c3O)C=CC(C)(C)O4)C2)cc1O	17 µM	11 µM
CC1(C)CC[C@@H](OC(=O)/C=C/c2ccc(O)cc2)[C@]2(C)[C@@H](C=O)C(C=O)=CC[C@@H]12	25 µM	29 µM
CC1(C)CCC[C@]2(C)[C@H]3COC(=O)C3=CC[C@@H]12 [CINNAMOLIDE]	> 85 µM	> 85 µM
CC1(C)C=Cc2c(cc3c(c2O)C(=O)C[C@H](c2ccc(O)c(O)c2)C3)O1 [ZYGOLONE A]	14 µM	17 µM
C=C(C)C1Cc2c(cc3c(c2O)C(=O)C[C@H](c2ccc(O)c(O)c2)C3)O1 (stereo not given in full) [ISOZYGOLONE A]	32 µM	32 µM
